Experimental data taken from ChEMBL document CHEMBL4261610, “Structure-activity relationships of pyrazole-4-carbodithioates as antibacterials against methicillin-resistant Staphylococcus aureus” (Bioorg Med Chem Lett, 2018).
In brackets after ≈: the same amount, converted by molar mass. Activity calls are given as the source filed them. The calls are words filed in the database; no cut-off is given here.

How the values were obtained:
Staphylococcus aureus [1] = experiment: Antibacterial activity against methicillin-resistant Staphylococcus aureus MW2 after 24 hrs by two-fold broth microdilution method; assay type: functional; settings: MW2, 24 h
Summary of the method: (§1)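 Read-out is the minimum inhibitory concentration against MRSA strain MW2, expressed in μg/mL.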

[2] = Cytotoxicity against human HKC8 cells after 24 hrs by WST1 assay; assay type: cell-based; settings: HKC8, 24 h
Summary of the method: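 Human HKC-8 cells were exposed to compound, and cytotoxicity was reported as IC₅₀ in μg/mL.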

[3] = Selectivity index, ratio of IC50 for human HKC8 cells to MIC for methicillin-resistant Staphylococcus aureus MW2; assay type: toxicity; settings: read-out: Selectivity Index
Summary of the method: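 Ratio of the cytotoxic IC50 in human HKC-8 kidney cells to the MIC against MRSA MW2. Both values are in μg/mL and were measured in this work.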

dsDNA [4] = experiment: Binding affinity to Rt1 double stranded DNA (unknown origin) at DNA to compound ratio of 1:2.5 to 1:10 after 20 mins by ESI-MS analysis; assay type: nucleic-acid assay
dsDNA [5] = experiment: Binding affinity to D2 double stranded DNA (unknown origin) at DNA to compound ratio of 1:2.5 to 1:10 after 20 mins by ESI-MS analysis; assay type: nucleic-acid assay
dsDNA [6] = experiment: Binding affinity to Dst double stranded DNA (unknown origin) at DNA to compound ratio of 1:2.5 to 1:10 after 20 mins by ESI-MS analysis; assay type: nucleic-acid assay
Quadruplex DNA [7] = experiment: Binding affinity to ER03 quadruplex DNA (unknown origin) at DNA to compound ratio of 1:2.5 to 1:10 after 20 mins by ESI-MS analysis; assay type: nucleic-acid assay
DNA = experiment: Binding affinity to ER04 single stranded DNA (unknown origin) at DNA to compound ratio of 1:2.5 to 1:10 after 20 mins by ESI-MS analysis; assay type: nucleic-acid assay
Quadruplex DNA [8] = experiment: Binding affinity to G5 quadruplex DNA (unknown origin) at DNA to compound ratio of 1:2.5 to 1:10 after 20 mins by ESI-MS analysis; assay type: nucleic-acid assay
[9] = Binding affinity to RNA oligonucleotide (unknown origin)
Summary of the method: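 RNA oligonucleotides were incubated with compound, and adduct formation was examined by ESI mass spectrometry.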

[10] = Inhibition of DNA replication in cell-free system at >160 uM using 5'-flap-primed M13 ssDNA template/dNTP pretreated for 5 mins followed by DNA addition and measured after 20 mins by helicase-independent polymerase3 primer extension-strand displacement rolling circle assay; assay type: functional
Summary of the method: (§2)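 The cell-free bacterial replication system holds all enzymes, ancillary proteins, nucleotide precursors and DNA template needed to duplicate circular bacterial DNA. Covalent reaction with any component would read out as loss of replication.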

[11] = Inhibition of DNA replication in cell-free system at <640 uM using 5'-flap-dsDNA template/dNTP after 20 mins by helicase-dependent leading strand rolling circle replication assay; assay type: functional; summary of the method: as §2
[12] = Inhibition of RNA transcription in cell-free system; assay type: functional
Staphylococcus aureus [13] = experiment: Antibacterial activity against methicillin-resistant Staphylococcus aureus MW2; assay type: functional; summary of the method: as §1

Row | SMILES | MIC (Staphylococcus aureus [1]) [µg/mL] | IC50 [2] [µg/mL] | selectivity ratio [3] | further results
1 | CCCSC(=S)c1c(-c2ccc(F)cc2)nn(-c2ccccc2)c1O | 1 (≈ 2.68 µM) | 4 (≈ 10.7 µM) | 4 | –
2 | CCCSC(=S)c1c(-c2ccc(C)cc2)nn(-c2ccccc2)c1O | 1 to 2 (≈ 2.71 to 5.43 µM) | 8 (≈ 21.7 µM) | 4 to 8 | –
3 | CCCSC(=S)c1c(C)nn(-c2ccc(F)cc2)c1O | 2 to 4 (≈ 6.44 to 12.9 µM) | – | – | –
4 | CCCSC(=S)c1c(C)nn(-c2ccc(Cl)cc2)c1O | 2 to 4 (≈ 6.12 to 12.2 µM) | – | – | –
5 | CCCSC(=S)c1c(-c2ccccc2)nn(-c2ccccc2)c1O | 2 (≈ 5.64 µM) | 32 (≈ 90.3 µM) | 16 | –
6 | CCCSC(=S)c1c(C)nn(-c2ccc(OC)cc2)c1O | 8 (≈ 24.8 µM) | – | – | –
7 | CCCSC(=S)c1c(-c2ccc(Cl)cc2)nn(-c2ccccc2)c1O | 0.5 to 1 (≈ 1.29 to 2.57 µM) | 4 (≈ 10.3 µM) | 4 to 8 | –
8 | CCCSC(=S)c1c(-c2ccc([N+](=O)[O-])cc2)nn(-c2ccccc2)c1O | 1 (≈ 2.5 µM) | 0.5 (≈ 1.25 µM) | 0.5 | –
9 | Cc1nn(-c2ccccc2)c(O)c1C(=S)Sc1cccnc1 | 16 to 32 (≈ 48.9 to 97.7 µM) | – | – | –
10 | CCSC(=S)c1c(C)nn(-c2ccccc2)c1O | 8 (≈ 28.7 µM) | 8 (≈ 28.7 µM) | 1 | –
11 | CCCSC(=S)c1c(-c2ccc(OC)cc2)nn(-c2ccccc2)c1O | 2 (≈ 5.2 µM) | 8 (≈ 20.8 µM) | 4 | –
12 | CCCSC(=S)c1c(C)nn(-c2ccc(C#N)cc2)c1O | 2 (≈ 6.3 µM) | – | – | –
13 | CCCSC(=S)c1c(C)nn(-c2ccc(C)cc2)c1O | 4 (≈ 13.1 µM) | – | – | –
14 | CCCSC(=S)c1c(C)nn(-c2ccc([N+](=O)[O-])cc2)c1O | 0.5 to 1 (≈ 1.48 to 2.96 µM) | 0.5 to 1 (≈ 1.48 to 2.96 µM) | 1 | –
15 | CSC(SC)=C1C(=O)N(c2ccccc2)N=C1C | > 64 | – | – | –
16 | CCCCSC(=S)c1c(C)nn(-c2ccccc2)c1O | 2 to 4 (≈ 6.53 to 13.1 µM) | 4 (≈ 13.1 µM) | 1 to 2 | –
17 | CCCSC(=S)c1c(C)nn(-c2ccc(Br)cc2)c1O | 1 to 2 (≈ 2.69 to 5.39 µM) | – | – | –
18 | C=CCSC(=S)c1c(C)nn(-c2ccccc2)c1O | 4 to 8 (≈ 13.8 to 27.5 µM) | 16 to 32 (≈ 55.1 to 110 µM) | 2 to 4 | –
19 | CCCNC(=O)c1c(C)nn(-c2ccccc2)c1O | > 64 | – | – | –
20 | CCCSC(=S)c1c(-c2ccc(C(F)(F)F)cc2)nn(-c2ccccc2)c1O | 32 to 64 (≈ 75.7 to 151 µM) | – | – | –
21 | CCCSC(=S)c1c(-c2ccc(Br)cc2)nn(-c2ccccc2)c1O | 0.5 (≈ 1.15 µM) | – | – | –
22 | CCCSC(=S)c1c(-c2ccc(C#N)cc2)nn(-c2ccccc2)c1O | 2 (≈ 5.27 µM) | – | – | –
23 | CCCNC(=S)c1c(C)nn(-c2ccccc2)c1O | > 64 | – | – | –
24 | CCCSC(=S)c1c(C)nn(-c2ccccc2)c1O | 4 (≈ 13.7 µM) | 4 (≈ 13.7 µM) | 1 | Activity (dsDNA [4]): inactive; Activity (dsDNA [5]): inactive; Activity (dsDNA [6]): inactive; Activity (Quadruplex DNA [7]): inactive; Activity (DNA): inactive; Activity (Quadruplex DNA [8]): inactive; Activity [9]: inactive; inhibition [10]: Active; inhibition [11]: inactive; inhibition [12]: inactive; MIC (Staphylococcus aureus [13]): 4 µg/mL (≈ 13.7 µM)
25 | CSC(=S)c1c(C)nn(-c2ccccc2)c1O | 16 (≈ 60.5 µM) | 16 (≈ 60.5 µM) | 1 | –
26 | CCCOC(=O)c1c(C)nn(-c2ccccc2)c1O | > 64 | – | – | –
27 | Cc1nn(-c2ccccc2)c(O)c1C(=S)SCc1ccccc1 | 2 to 4 (≈ 5.87 to 11.7 µM) | 32 (≈ 94 µM) | 8 to 16 | –
